Assays:
Renin [1] = biological target: T1, Renin (Homo sapiens, UniProt P00797); assay: Inhibition of human recombinant renin using DNP-Lys-His-Pro-Phe-His-Leu-Val-Ile-His-D,L-Amp as substrate after 3 hrs by fluorimetry
T1 sequence (P00797 whole entry): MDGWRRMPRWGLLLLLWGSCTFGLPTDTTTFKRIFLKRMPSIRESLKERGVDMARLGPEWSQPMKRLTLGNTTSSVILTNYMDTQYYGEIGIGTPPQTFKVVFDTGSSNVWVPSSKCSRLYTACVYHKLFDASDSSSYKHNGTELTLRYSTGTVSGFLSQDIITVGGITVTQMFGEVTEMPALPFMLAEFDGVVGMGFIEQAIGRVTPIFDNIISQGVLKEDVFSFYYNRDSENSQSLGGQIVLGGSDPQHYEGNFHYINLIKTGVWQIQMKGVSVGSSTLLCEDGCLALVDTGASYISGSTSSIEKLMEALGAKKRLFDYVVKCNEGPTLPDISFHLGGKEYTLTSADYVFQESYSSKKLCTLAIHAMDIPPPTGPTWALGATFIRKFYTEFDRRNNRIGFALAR
Procedure, shortened: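 Human recombinant renin at 100 pM incubated with or without inhibitor and 6 µM Q-FRET substrate in 50 mM MOPS, 100 mM NaCl, pH 7.4, 0.002% Tween, 37 °C for 3 h. Fluorescence read at 0 and 3 h (ex 328 nm, em 388 nm). Values are means of at least two experiments.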

Renin [2] = biological target: T1, Renin; assay: Inhibition of human recombinant renin using QXL520-Lys-His-Pro-Phe-His-Leu-Val-Ile-His-Lys-(5-FAM) as substrate preincubated for 10 mins prior to substrate addition measure after 1 hr by fluorimetry in the presence of human plasma
Procedure, shortened: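 Frozen human EDTA-plasma thawed and centrifuged at 2900 g for 15 min. Recombinant human renin was added to the supernatant at 1 nM nominal, and inhibitor preincubation was 10 min at 37 °C. Q-FRET substrate was added in Tris/EDTA pH 7.2, then incubated 1 h at 37 °C. Fluorescence read at 0 and 1 h (ex 490 nm, em 520 nm). Means of at least two experiments.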

CYP3A4 [3] = biological target: T2, CYP3A4 (Homo sapiens, UniProt P08684); assay: Reversible inhibition of CYP3A4 using testosterone as substrate assessed as remaining activity at 10 uM; format: ADME; details: probe testosterone; read-out: Activity
CYP3A4 [4] = biological target: T2, CYP3A4; assay: Time dependent inhibition of CYP3A4 using testosterone as substrate at 10 uM for 30 mins; format: ADME; details: probe testosterone
Procedure, shortened: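 CYP3A4 conversion of testosterone (250 µM) to 6β-hydroxytestosterone compared before and after a 30 min preincubation with compound in DMSO. Result expressed as percentage activity loss; 0% change means no measurable time-dependent inhibition.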

[5] = biological target: Voltage-gated inwardly rectifying potassium channel KCNH2 (Homo sapiens, UniProt Q12809); assay: Inhibition of human ERG
[6] = Cmax in Sprague-Dawley rat at 30 mg/kg, po and 5 mg/kg, iv; format: ADME, organism-based; details: in vivo
[7] = Oral bioavailability in Sprague-Dawley rat at 30 mg/kg; format: ADME, organism-based; details: in vivo
[8] = Clearance in Sprague-Dawley rat at 30 mg/kg, po and 5 mg/kg, iv; format: ADME, organism-based; details: in vivo
[9] = Half life in Sprague-Dawley rat at 30 mg/kg, po and 5 mg/kg, iv; format: ADME, organism-based; details: in vivo
[10] = Volume of distribution at steady state in Sprague-Dawley rat at 30 mg/kg, po and 5 mg/kg, iv; format: ADME, organism-based; details: in vivo, read-out: Vdss
[11] = Oral bioavailability in Beagle dog at 3 mg/kg; format: ADME, organism-based, Canis lupus familiaris; details: in vivo
[12] = Cmax in Beagle dog at 3 mg/kg, po and 1 mg/kg, iv; format: ADME, organism-based, Canis lupus familiaris; details: in vivo
[13] = Clearance in Beagle dog at 3 mg/kg, po and 1 mg/kg, iv; format: ADME, organism-based, Canis lupus familiaris; details: in vivo
[14] = Half life in Beagle dog at 3 mg/kg, po and 1 mg/kg, iv; format: ADME, organism-based, Canis lupus familiaris; details: in vivo
[15] = Volume of distribution at steady state in Beagle dog at 3 mg/kg, po and 1 mg/kg, iv; format: ADME, organism-based, Canis lupus familiaris; details: in vivo, read-out: Vdss
Rattus norvegicus [16] = assay: Antihypertensive activity in rat dTGR model expressing human renin and angiotensinogen assessed as decrease in blood pressure at 10 mg/kg, po; format: functional
Rattus norvegicus [17] = assay: Antihypertensive activity in rat dTGR model expressing human renin and angiotensinogen assessed as time of blood pressure lowering effect at 10 mg/kg, po; format: functional

Voltage-gated inwardly rectifying potassium channel KCNH2, sequence (Q12809 whole entry): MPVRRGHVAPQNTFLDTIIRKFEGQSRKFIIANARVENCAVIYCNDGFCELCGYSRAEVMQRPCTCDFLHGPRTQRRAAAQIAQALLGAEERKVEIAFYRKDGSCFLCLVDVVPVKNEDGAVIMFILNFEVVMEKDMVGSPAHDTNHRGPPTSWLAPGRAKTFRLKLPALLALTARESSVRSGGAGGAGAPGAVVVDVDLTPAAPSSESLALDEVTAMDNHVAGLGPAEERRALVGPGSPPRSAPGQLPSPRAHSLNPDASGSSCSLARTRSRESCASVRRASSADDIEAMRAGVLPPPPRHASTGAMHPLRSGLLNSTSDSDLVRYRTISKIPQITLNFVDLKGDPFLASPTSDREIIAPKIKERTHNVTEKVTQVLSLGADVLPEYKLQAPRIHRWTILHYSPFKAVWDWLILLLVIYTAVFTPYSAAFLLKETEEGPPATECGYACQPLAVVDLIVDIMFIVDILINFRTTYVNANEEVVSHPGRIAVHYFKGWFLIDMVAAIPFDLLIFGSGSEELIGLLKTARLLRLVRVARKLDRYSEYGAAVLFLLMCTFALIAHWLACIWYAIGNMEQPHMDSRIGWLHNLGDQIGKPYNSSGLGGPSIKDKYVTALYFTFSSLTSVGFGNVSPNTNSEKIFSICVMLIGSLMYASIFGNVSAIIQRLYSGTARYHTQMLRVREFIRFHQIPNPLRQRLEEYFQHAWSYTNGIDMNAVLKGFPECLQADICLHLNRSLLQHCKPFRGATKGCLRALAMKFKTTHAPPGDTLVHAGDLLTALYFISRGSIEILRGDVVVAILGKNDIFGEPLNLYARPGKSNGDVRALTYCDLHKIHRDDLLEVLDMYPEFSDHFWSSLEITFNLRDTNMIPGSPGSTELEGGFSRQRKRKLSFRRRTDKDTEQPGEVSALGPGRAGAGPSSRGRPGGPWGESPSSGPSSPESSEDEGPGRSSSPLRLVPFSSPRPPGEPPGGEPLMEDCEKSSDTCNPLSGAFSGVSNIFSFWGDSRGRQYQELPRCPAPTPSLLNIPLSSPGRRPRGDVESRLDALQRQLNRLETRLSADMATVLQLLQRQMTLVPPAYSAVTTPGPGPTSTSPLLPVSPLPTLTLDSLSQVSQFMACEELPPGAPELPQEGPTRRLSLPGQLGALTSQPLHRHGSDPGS
T2 sequence (P08684 whole entry): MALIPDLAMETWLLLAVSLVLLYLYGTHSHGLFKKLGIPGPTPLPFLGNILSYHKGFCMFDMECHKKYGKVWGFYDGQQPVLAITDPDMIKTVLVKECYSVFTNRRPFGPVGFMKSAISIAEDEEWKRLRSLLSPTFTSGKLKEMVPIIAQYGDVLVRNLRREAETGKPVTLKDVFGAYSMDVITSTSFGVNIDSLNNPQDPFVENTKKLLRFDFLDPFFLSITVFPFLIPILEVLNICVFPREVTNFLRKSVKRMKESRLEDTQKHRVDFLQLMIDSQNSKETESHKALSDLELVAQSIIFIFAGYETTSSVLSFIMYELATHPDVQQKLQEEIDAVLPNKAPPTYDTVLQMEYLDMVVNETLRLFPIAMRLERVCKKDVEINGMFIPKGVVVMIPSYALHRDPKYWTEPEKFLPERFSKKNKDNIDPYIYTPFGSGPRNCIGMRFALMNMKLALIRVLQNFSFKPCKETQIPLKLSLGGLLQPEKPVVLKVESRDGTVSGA

IC50 (Renin [1]) [nM] | IC50 (Renin [2]) [nM] | activity at 10 µM (CYP3A4 [3]) [%] | inhibition at 0.5 h, 10 µM (CYP3A4 [4]) [%] | SMILES | IC50 [5] [nM] | further results
0.5 | 7.5 | 98 | 49 | CC(=O)NCCc1ccccc1-c1ccc([C@H]2CNCC[C@@H]2c2ccc(F)c(F)c2)c(Cl)c1 | – | –
1.4 | 3.6 | 98 | 55 | CC(=O)NCCc1ccccc1-c1ccc([C@H]2CNCC[C@@H]2c2cccnc2)c(Cl)c1 | – | –
0.17 | 1.3 | 88 | 68 | CC(=O)NCCc1ccccc1-c1ccc([C@H]2CNCC[C@@]23OCc2cc(F)c(F)cc23)c(C)c1 | 5100 | –
– | – | 76 | 37 | COCC(F)(F)COCc1ccc([C@@]2(O)CCNC[C@@H]2c2ccc(-c3ccccc3CCNC(C)=O)cc2C)cc1 | 9800 | –
– | – | 97 | 0 | CC(=O)NCCc1ccccc1-c1ccc([C@H]2CNCC[C@@H]2c2ccn(C)c(=O)c2)c(Cl)c1 | 5800 | –
4.8 | 8 | 92 | 21 | CCC(=O)NCCc1ccccc1-c1ccc([C@H]2CNCC[C@@H]2c2ccn(C)c(=O)c2)c(Cl)c1 | 2800 | –
3.52 | 6.1 | 92 | 46 | COC(=O)NCCc1ccccc1-c1ccc([C@H]2CNCC[C@@H]2c2ccn(C)c(=O)c2)c(Cl)c1 | – | –
11 | 28.2 | 91 | 58 | CCOC(=O)NCCc1ccccc1-c1ccc([C@H]2CNCC[C@@H]2c2ccn(C)c(=O)c2)c(Cl)c1 | 3200 | –
73.8 | 97.4 | – | – | COCC(=O)NCCc1ccccc1-c1ccc([C@H]2CNCC[C@@H]2c2ccn(C)c(=O)c2)c(Cl)c1 | – | –
0.5 | 4.95 | 87 | 40 | CC(=O)NCCc1ccccc1-c1ccc([C@H]2CNCC[C@]2(O)c2ccc(F)c(F)c2)c(C)c1 | 4200 | –
– | – | 88 | 72 | COC[C@H](C)COCc1ccc([C@@]2(O)CCNC[C@@H]2c2ccc(-c3ccccc3CCNC(C)=O)cc2C)cc1 | 9000 | –
– | – | 53 | 74 | CC(=O)NCCc1ccccc1-c1ccc([C@@H](CN)Cc2ccc(OCCOc3c(Cl)cc(C)cc3Cl)cc2)c(C)c1.Cl | – | Cmax [6]: 440 nM
– | – | – | – | CC(=O)NCCc1ccccc1-c1ccc([C@H]2CNCC[C@@H]2c2ccn(C)c(=O)c2)c(Cl)c1.Cl | – | bioavailability [7]: 12%; Cmax [6]: 450 nM; clearance [8]: 115 mL/min/kg; half-life [9]: 4 h; Vd [10]: 25 L/kg; bioavailability [11]: 30%; Cmax [12]: 350 nM; clearance [13]: 24 mL/min/kg; half-life [14]: 6.2 h; Vd [15]: 4.6 L/kg; Activity (Rattus norvegicus [16]): 32 mmHg; Time (Rattus norvegicus [17]): 24 h

SMILES | IC50 (Renin [1]) [nM] | IC50 (Renin [2]) [nM] | activity at 10 µM (CYP3A4 [3]) [%] | inhibition at 0.5 h, 10 µM (CYP3A4 [4]) [%] | IC50 [5] [nM] | further results
CC(=O)NCCc1ccccc1-c1ccc([C@H]2CNCC[C@@]23OC(=O)c2cc(F)c(F)cc23)c(C)c1 | 0.14 | 1.6 | 80 | 88 | 12900 | –

— ChEMBL document CHEMBL1955789, “3,4-Diarylpiperidines as potent renin inhibitors” (Bioorg Med Chem Lett, 2012)
